We go through two molecules from ChEMBL document CHEMBL3108729, “Design, synthesis and anticonvulsant evaluation of N-(benzo[d]thiazol-2-ylcarbamoyl)-2-methyl-4-oxoquinazoline-3(4H)-carbothioamide derivatives: a hybrid pharmacophore approach” (Eur J Med Chem, 2013).

SMILES strings stand for the structures. A value given as a limit tells only on which side of the number the result lay.

The test system of series [1] is Mus musculus. Nature of the series: Anticonvulsant activity in ip dosed albino mouse assessed as protection against AMPA-induced clonic phase of seizures after 30 mins. As to conditions: 0.5 h. Format: functional. The gist of the method: (§1)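 Mice were dosed i.p. over 10–100 µmol/kg. After 30 min, AMPA was injected i.c.v. into a lateral ventricle under ether anaesthesia, at 9.7 nmol for clonus or 11.7 nmol for forelimb tonic extension. Mice were observed singly for 30 min. ED50 values with 95% confidence limits were derived from dose–response data.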

The subject of series [2] is Rattus norvegicus. Nature of the series: Anticonvulsant activity in Wistar rat assessed as inhibition of GABA-induced seizures measuring minimum GABA level per 100 mg whole brain required for 50 % inhibition at 30 mg/kg, po for 7 days (reference value: 51.5 +/- 2.60 ug/100 mg brain). Format: functional. The gist of the method:
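Adult Wistar rats in groups of six were dosed orally at 30 mg/kg for 7 days. Whole-brain GABA was then measured enzymatically in ethanol extracts as µg/100 mg tissue. Values are mean ± SEM of six rats versus control (Student's t test).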

Series [3] has as its system Rattus norvegicus. Nature of the series: Anticonvulsant activity in Wistar rat assessed as inhibition of GABA-induced seizures measuring minimum GABA level per 100 mg whole brain required for 50 % inhibition at 100 mg/kg, ip as single dose measured after 2 hrs (reference value: 46.4 +/- 5.50 ug/100 mg brain). The format is functional. The following applies: route intraperitoneal.

The test system of series [4] is Rattus norvegicus. Nature of the series: Hepatotoxicity in albino rat assessed as change in SGOT level at 30 mg/kg, po for 14 days (reference value: 74.2+/-5.95 units/ml). Also noted: dose 30 mg/kg, route oral. Format: toxicity, organism-based. The following applies: in vivo, 336 h.
The test system of series [5] is Rattus norvegicus. The series is described as follows: Hepatotoxicity in albino rat assessed as change in SGPT level at 30 mg/kg, po for 14 days (reference value: 46.1+/-5.25 units/ml). Format: toxicity, organism-based. As to conditions: in vivo, 336 h. On the set-up: dose 30 mg/kg, route oral.
The nature of series [6]: Protective index, ratio of TD50 for neurotoxicity to ED50 for protection against maximal electroshock-induced seizure in albino rat after 0.5 hrs. As to conditions: in vivo, read-out: Ratio TD50/ED50. Format: toxicity, organism-based. The method, boiled down: (§2)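 Rats received oral doses in groups of eight at the time of peak effect, with at least three points in the 10–90% range for seizure protection or minimal neurotoxicity. ED50, TD50 and 95% confidence intervals were computed by regression, and PI was calculated as TD50/ED50.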

Series [7] is described as follows: Neurotoxicity in po dosed albino rat after 0.5 hrs. Format: toxicity, organism-based. As to conditions: in vivo.
The test system of series [8] is Rattus norvegicus. Nature of the series: Anticonvulsant activity in po dosed albino rat assessed as protection against pentylenetetrazole-induced seizure after 0.5 hrs. The format is functional.
Series [9] has as its system Rattus norvegicus. Nature of the series: Anticonvulsant activity in po dosed albino rat assessed as protection against maximal electroshock-induced seizures after 0.5 hrs. Format: functional.
In series [10] the test system is Mus musculus. Nature of the series: Neurotoxicity in albino mouse at 300 mg/kg, ip after 4 hrs by rotorod test. Format: toxicity, organism-based. On the set-up: dose 300 mg/kg, route intraperitoneal. As to conditions: in vivo. The gist of the method:
(§3)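 Swiss mice, four per dose, received 30, 100 or 300 mg/kg i.p. and were placed on a rotorod at 0.5 and 4 h. Neurotoxicity meant failure to keep balance for 1 min. The value reported is the minimum dose affecting half or more of the mice.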
(In general: In the rotarod test animals must keep their balance on a rotating rod.)

Series [11] concerns Mus musculus. The series is described as follows: Neurotoxicity in ip dosed albino mouse after 0.5 hrs by rotorod test. Format: toxicity, organism-based. As to conditions: in vivo. The gist of the method: as §3
Series [12] relates to Mus musculus. Nature of the series: Anticonvulsant activity in ip dosed albino mouse assessed as protection against maximal electroshock-induced seizures after 4 hrs. As to conditions: read-out: MED. Format: functional.
The test system of series [13] is Mus musculus. The series is described as follows: Anticonvulsant activity in ip dosed albino mouse assessed as protection against maximal electroshock-induced seizures after 0.5 hrs. The format is functional. As to conditions: read-out: MED. (Protection in the maximal electroshock model is a classic sign of anticonvulsant action.)
Series [14] in a line: Protective index, ratio of TD50 for neurotoxicity to ED50 for protection against pentylenetetrazole-induced seizure in albino rat after 0.5 hrs. The format is toxicity, organism-based. As to conditions: in vivo, read-out: Ratio TD50/ED50. The method, boiled down:
as §2

Series [15] concerns Mus musculus. Nature of the series: Anticonvulsant activity in ip dosed albino mouse assessed as protection against AMPA-induced tonic phase of seizures after 30 mins. Format: functional. As to conditions: 0.5 h. The gist of the method:
as §1

Series [16] deals with Mus musculus. Nature of the series: Anticonvulsant activity in ip dosed albino mouse assessed as protection against 6 Hz electroshock-induced seizures after 2 hrs. The format is functional.
Series [17] is described as follows: Protective index, ratio of TD50 for neurotoxicity to ED50 for protection against maximal electroshock-induced seizure in albino rat after 4 hrs. Format: toxicity, organism-based. As to conditions: in vivo, read-out: Ratio TD50/ED50. The gist of the method: as §2
The nature of series [18]: Neurotoxicity in po dosed albino rat after 4 hrs. The format is toxicity, organism-based. As to conditions: in vivo.
For series [19], the system named is Rattus norvegicus. Nature of the series: Anticonvulsant activity in po dosed albino rat assessed as protection against pentylenetetrazole-induced seizure after 4 hrs. Format: functional.
Series [20] has as its system Rattus norvegicus. Nature of the series: Anticonvulsant activity in po dosed albino rat assessed as protection against maximal electroshock-induced seizures after 4 hrs. Format: functional.
For series [21], the system named is Mus musculus. Nature of the series: Neurotoxicity in ip dosed albino mouse after 4 hrs by rotorod test. Format: toxicity, organism-based. As to conditions: in vivo. The gist of the method:
as §3

Series [22] in a line: Protective index, ratio of TD50 for neurotoxicity to ED50 for protection against pentylenetetrazole-induced seizure in albino rat after 4 hrs. As to conditions: in vivo, read-out: Ratio TD50/ED50. The format is toxicity, organism-based. The method, boiled down:
as §2

One may read the ED50 as the dose at which the effect has come halfway, by size or by number of responders. As usually defined, the TD50 is the dose at which the toxic effect under study appears in half of the subjects. Lower therefore signals greater toxicity. Consider `Cc1nc2ccccc2c(=O)n1C(=S)NC(=O)Nc1nc2ccc(OC(F)(F)F)cc2s1`, for which the ED50 in series [1] is 37.9 µmol/kg; in series [8], 510 µmol/kg; in series [9], 82.5 µmol/kg; in series [15], 28.5 µmol/kg. In addition, the GABA level in series [2] was 68.2 µg/100 mg brain; in series [3], 75.5 µg/100 mg brain. Besides, the figures for the Activity in [4], in series [5] and in series [10] were 72.4 U/ml, 44.7 U/ml and “Non-toxic”, respectively. Also, the selectivity ratio at 0.5 h was over 26 in series [6] and over 4.2 in series [14]. In addition, the TD50 at 0.5 h in series [7] is over 2150 µmol/kg. The MTC in series [11] was determined as 300 mg/kg. Further, the minimal effective dose in series [12] and in series [13] was 30 mg/kg in each case.
On to `Cc1nc2ccccc2c(=O)n1C(=S)NC(=O)Nc1nc2ccc(Cl)cc2s1`, for which the ED50 in series [1] worked out at 70.3 µmol/kg; in [16], 1230 µmol/kg; in [19], 722 µmol/kg; in series [20], 142 µmol/kg; in [15], 56.9 µmol/kg. Besides, the figures for the GABA level in series [2] and in [3] were 111 µg/100 mg brain and 92.1 µg/100 mg brain, respectively. The Activity worked out at 71.2 U/ml in series [4] and 48.5 U/ml in series [5]. For the same molecule, the selectivity ratio at 4 h in series [17] is over 17; in [22], over 3.4. Further, in series [18], the TD50 at 4 h is over 2500 µmol/kg. In addition, the MTC in series [21] and in [11] was 300 mg/kg each time. Moreover, the minimal effective dose in [12] turned out to be 100 mg/kg; in series [13] it was 30 mg/kg.
